Three molecules from ChEMBL document CHEMBL1142138, “Development of a novel dicistronic reporter-selectable hepatitis C virus replicon suitable for high-throughput inhibitor screening” (Antimicrob Agents Chemother, 2007) can be followed below.

SMILES strings stand for the structures. pEC50, pIC50: −log10 of the molar value.

Series [1] has as its target RNA-directed RNA polymerase (Hepacivirus hominis, UniProt O39930). The series can be described thus: Inhibition of recombinant HCV 1b BK NS5B polymerase by primer/template-directed transcription assay. Further details: species or system Hepatitis C virus subtype 1b. Summed up:
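Recombinant genotype 1b (strain BK) NS5B with biotin-dG12 primer (5 pmol) and poly(rC)300 template (0.5 pmol). Enzyme-started, 30 min at 30°C, EDTA stop, DEAE filter capture, scintillation counting. Final DMSO 1%. IC50 fitted from triplicate cpm.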

Series [2] relates to Hepatitis C virus. The series can be described thus: Antiviral activity against HCV 1b con1 in dual-reporter HCV replicon Huh7 cells by measuring hRLuc reporter activity after 72 hrs. Format: functional, organism-based, Hepacivirus hominis. The conditions noted are these: genotype 1b con1, Huh-7, 72 h. The gist of the method:
(§1)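 Replicon cells seeded at 2 x 10^4/well in DMEM without selection antibiotics. Eight threefold serial compound dilutions added, final 320 to 0.1 µM (IFN 10 to 0.003 IU/ml). After 3 days at 37°C, medium removed and hRLuc activity read with a dual-luciferase reporter kit. Percent inhibition was taken relative to compound-free control and EC50 derived.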
In general terms: A replicon is a self-replicating genome or part of one, used to study replication in cells.

The test system of series [3] is Hepatitis C virus. The series can be described thus: Antiviral activity against HCV 1b con1 in dual-reporter HCV replicon Huh7 cells assessed as inhibition of HCV RNA after 72 hrs by RT-PCR. Format: functional, organism-based, Hepacivirus hominis. The conditions noted are these: genotype 1b con1, Huh-7, 72 h. The gist of the method:
(§2)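 Cells were then PBS-washed and total RNA extracted. HCV RNA and GAPDH mRNA were quantified by TaqMan RT-PCR against standard curves, and HCV was normalized to GAPDH at each concentration. Percent inhibition was computed versus DMSO-treated wells, giving EC50. Reactions were also run without reverse transcriptase.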

In series [4] the test system is Hepatitis C virus. The experiment in a line: Antiviral activity against HCV 1b con1 in dicistronic reporter selectable HCV replicon Huh7 cells assessed as inhibition of HCV RNA after 72 hrs by RT-PCR. Format: functional, organism-based, Hepacivirus hominis. The following applies: genotype 1b con1, Huh-7, 72 h. Summed up:
as §2

Series [5] has as its system Hepatitis C virus. The series can be described thus: Antiviral activity against HCV 1b con1 in HCV 1b in dicistronic reporter selectable HCV replicon Huh7 cells by measuring hRLuc reporter activity after 72 hrs. The conditions noted are these: genotype 1b con1, Huh-7, 72 h. Format: functional, organism-based, Hepacivirus hominis. The gist of the method:
as §1

Series [6] can be described thus: Cytotoxicity against dual-reporter HCV replicon Huh7 cells by measuring FLuc reporter activity after 72 hrs. The following applies: human. Format: cell-based, Huh-7. Summed up: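 DDR cells carry a nuclear FLuc reporter. They were seeded at 2 x 10^4/well without selection antibiotics and given eight threefold compound dilutions, final 320 to 0.1 µM. After 3 days, medium was removed and FLuc read with a dual-luciferase kit. Percent inhibition was calculated versus compound-free control.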

Series [7] can be described thus: Selectivity index, CC50 for dual-reporter HCV replicon Huh7 cells to EC50 against HCV 1 in dual-reporter HCV replicon Huh7 cells. Format: functional, Huh-7. The gist of the method: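 Dual-reporter replicon cells: hRLuc from the replicon, FLuc in the nucleus. Seeded at 2 x 10^4/well without selection antibiotics, then eight threefold compound dilutions (final 320 to 0.1 µM). After 3 days, XTT/PMS for 4 h read at 450/650 nm, then FLuc and hRLuc luminescence. Percent inhibition calculated from the luciferase and XTT signals. Index = CC50/EC50.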

Series [8] can be described thus: Cytotoxicity against dual-reporter HCV replicon Huh7 cells by measuring XTT end points after 72 hrs. The following applies: human. Format: cell-based, Huh-7. Summed up: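 Cells were seeded at 2 x 10^4/well without selection antibiotics and exposed to eight threefold dilutions, final 320 to 0.1 µM, for 3 days. XTT (final 200 µg/ml) and phenazine methosulfate (final 1 mM) were then added. After 4 h, formazan was read at 450 nm against a 650 nm reference, and percent inhibition calculated versus control.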

Chain of RNA-directed RNA polymerase (O39930 whole entry): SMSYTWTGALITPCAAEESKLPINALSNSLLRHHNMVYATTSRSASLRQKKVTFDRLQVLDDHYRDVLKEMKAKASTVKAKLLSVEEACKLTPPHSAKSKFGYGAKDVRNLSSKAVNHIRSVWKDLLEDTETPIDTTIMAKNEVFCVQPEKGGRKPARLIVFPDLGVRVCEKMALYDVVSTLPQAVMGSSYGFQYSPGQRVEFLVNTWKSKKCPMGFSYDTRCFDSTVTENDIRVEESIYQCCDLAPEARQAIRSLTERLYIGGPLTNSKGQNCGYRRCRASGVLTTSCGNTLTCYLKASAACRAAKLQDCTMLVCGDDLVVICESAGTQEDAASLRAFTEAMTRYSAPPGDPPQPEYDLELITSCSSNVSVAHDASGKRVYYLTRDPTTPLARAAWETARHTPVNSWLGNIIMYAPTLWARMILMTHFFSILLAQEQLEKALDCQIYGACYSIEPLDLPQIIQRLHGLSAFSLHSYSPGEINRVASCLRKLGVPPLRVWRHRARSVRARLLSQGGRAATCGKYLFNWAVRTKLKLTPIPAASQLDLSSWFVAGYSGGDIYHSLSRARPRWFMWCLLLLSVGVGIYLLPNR

On to `COc1cc(OC)c(CCC2(C3CCCC3)CC(O)=C(Sc3nc4nc(C)cc(C)n4n3)C(=O)O2)cc1Cl` (stereo unspecified), for which the negative logarithm of the IC50 (pIC50) – broadly, the IC50 on a negative log10 scale, so that one unit is a factor of ten – in series [1] is 7.85. For the same molecule, the pEC50 (in general, the negative decadic logarithm of the EC50, by convention in mol/L) in the series with Hepatitis C virus [2] is 5.77; with Hepatitis C virus [3], 5.49; in the series on Hepatitis C virus [4], 5.62; in the series on Hepatitis C virus [5], 5.48. In addition, the CC50 at 72 h in series [6] and in series [8] was above 320 µM in each case. In series [7], this molecule returned a Selectivity index above 188.2.
As to `Cc1cc(SC2=C(O)OC(CCc3ccc(O)cc3)(C3CCCC3)CC2=O)c(C(C)(C)C)cc1N` (stereo unspecified), in the series on Hepatitis C virus [2], the pEC50 was 3.94. Moreover, the CC50 (as a rule, the concentration at which the toxic effect on the cells reaches its halfway point) at 72 h in series [6] worked out at 116 µM; in series [8] it was 242 µM. The Selectivity index in series [7] is listed as 0.9.
For `OC[C@H]1O[C@@H](n2cnc3cc(Cl)c(Cl)cc32)[C@H](O)[C@@H]1O` [DICHLORORIBOBENZIMIDAZOLE], the pEC50 in the series with Hepatitis C virus [2] is 4.47. The values for the CC50 at 72 h in series [6] and in series [8] were 60.7 µM and 40.4 µM, respectively. For the same molecule, the Selectivity index in series [7] is listed as 0.7.
